Source: ChEMBL document CHEMBL1131483, “Discovery of novel pyridinopolyamines with potent antimicrobial activity: deconvolution of mixtures synthesized by solution-phase combinatorial chemistry” (1998)
In brackets after ≈: the same amount, converted by molar mass.

Legend:
Assay type in all cases: functional
Escherichia coli [1] = assay: (§1) Minimum inhibitory concentration of Escherichia coli growth.
Klebsiella pneumoniae = assay: Minimum inhibitory concentration of Klebsiella pneumoniae growth.
Procedure, shortened: (§2)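 Broth-microdilution at 37 °C. Strains and media: E. faecalis ATCC 29212 in Todd-Hewitt, K. pneumoniae ATCC 13883 and P. vulgaris ATCC 8427 in nutrient broth, S. aureus ATCC 25923 in trypticase soy broth. About 1 × 10^7 cells/well, sample in 4% DMSO in water, duplicate. A595 read at 24 h versus a no-compound well. MIC is reported as a range. Ampicillin and tetracycline were controls.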

Candida albicans = assay: Minimum inhibitory concentration of Candida albicans growth.
Procedure, shortened: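 Candida albicans ATCC 10231 in YM broth at 22 °C. Overnight culture added to sample in 4% DMSO in water, about 1 × 10^5 cells/well, 150 μL, duplicate. Growth scored visually at 48 h. MIC is reported as a concentration range: full inhibition at the upper value, viable cells at the lower. Amphotericin B was the positive control.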

Enterococcus faecalis = assay: Minimum inhibitory concentration of Enterococcus faecalis growth.; procedure, shortened: as §2
Streptococcus pyogenes [2] = assay: Minimum inhibitory concentration of Streptococcus pyogenes (wt) growth.
Procedure, shortened: (§3)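 Streptococcus pyogenes in Todd-Hewitt broth at 37 °C. The tier II strain is ATCC 49399. Overnight culture at about 1 × 10^7 cells/well, sample in 4% DMSO in water, duplicate. Percent growth versus a no-compound well by A595 at 24 h. MIC is a concentration range: full inhibition at the upper value, growth at the lower. Ampicillin and tetracycline were controls.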

Proteus vulgaris = assay: Minimum inhibitory concentration of Proteus vulgaris growth.; procedure, shortened: as §2
Staphylococcus aureus = assay: Minimum inhibitory concentration of Staphylococcus aureus growth.; procedure, shortened: as §2
Streptococcus pyogenes [3] = assay: Minimum inhibitory concentration of Streptococcus pyogenes growth.; procedure, shortened: as §3
Pseudomonas aeruginosa = assay: Minimum inhibitory concentration of Pseudomonas aeruginosa growth.
Procedure, shortened: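 Pseudomonas aeruginosa ATCC 27853 in nutrient broth at 37 °C. About 1 × 10^7 cells/well, sample in 4% DMSO in water, 150 μL, duplicate. Growth relative to an untreated well was read at A595 after 24 h. MIC is given as a range, complete inhibition at the higher concentration. Ciprofloxacin was the positive control.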

Escherichia coli [4] = assay: as §1; remark: listed apart in the source
[5] = Escherichia coli, read-out: MIC
[6] = Streptococcus pyogenes, read-out: MIC

Structure (SMILES) | MIC (Escherichia coli [1]; [5]) | MIC (Klebsiella pneumoniae) | MIC (Candida albicans; Candida albicans) | MIC (Enterococcus faecalis) | MIC (Streptococcus pyogenes [2]) | MIC (Proteus vulgaris) | MIC (Staphylococcus aureus) | MIC (Streptococcus pyogenes [3]; [6]) | MIC (Pseudomonas aeruginosa) | MIC (Escherichia coli [4]) | MIC (Escherichia coli [1]) | MIC (Candida albicans) | MIC (Streptococcus pyogenes [3])
Cc1cccc(CN(CCNCCCO)Cc2cccc(CN(Cc3cccc(C(F)(F)F)c3)Cc3cccc(C(F)(F)F)c3)n2)c1 | 25 µM (≈ 16.5 µg/mL) | > 100 µM | > 100 µM | 6 µM (≈ 3.95 µg/mL) | 6 µM (≈ 3.95 µg/mL) | > 100 µM | 12 µM (≈ 7.9 µg/mL) | 5 µM (≈ 3.29 µg/mL) | > 100 µM | > 100 µM |  |  | 
OCCCNCCN(Cc1ccccc1)Cc1cccc(CN(Cc2ccccc2)Cc2ccccc2)n1 | 10 µM (≈ 5.09 µg/mL) | 50 µM (≈ 25.4 µg/mL) | 50 µM (≈ 25.4 µg/mL) | 12 µM (≈ 6.1 µg/mL) | 6 µM (≈ 3.05 µg/mL) | 50 µM (≈ 25.4 µg/mL) | 25 µM (≈ 12.7 µg/mL) | 5 µM (≈ 2.54 µg/mL) | 50 µM (≈ 25.4 µg/mL) | 12 µM (≈ 6.1 µg/mL) |  |  | 
COC(=O)c1cccc(CN(Cc2cccc(C(F)(F)F)c2)Cc2cccc(CN(CCNCCCO)Cc3cccc(C)c3)n2)c1 | 25 µM (≈ 16.2 µg/mL) | > 100 µM | < 12.5 µM | 6 µM (≈ 3.89 µg/mL) | 6 µM (≈ 3.89 µg/mL) | > 100 µM | 12 µM (≈ 7.79 µg/mL) | 5 µM (≈ 3.24 µg/mL) | > 100 µM | > 100 µM |  |  | 
NCc1cccc(CNCCNCCCO)n1 | > 100 µM |  | > 100 µM |  |  |  |  | > 100 µM |  |  |  |  | 
OCCCN(CCN(Cc1ccccc1)Cc1cccc(CN(Cc2ccccc2)Cc2ccccc2)n1)Cc1ccccc1 | 25 µM (≈ 15 µg/mL) |  | 5 µM (≈ 2.99 µg/mL) |  |  |  |  | 25 µM (≈ 15 µg/mL) |  |  |  |  | 
COC(=O)c1cccc(CN(Cc2cccc(C(F)(F)F)c2)Cc2cccc(CN(CCNCCCO)Cc3cccc(C(F)(F)F)c3)n2)c1 | 6 µM (≈ 4.22 µg/mL) | > 100 µM | > 100 µM | 6 µM (≈ 4.22 µg/mL) | 6 µM (≈ 4.22 µg/mL) | > 100 µM | 12 µM (≈ 8.43 µg/mL) | 3 µM (≈ 2.11 µg/mL) | > 100 µM | > 100 µM |  |  | 
Cc1cccc(CN(CCNCCCO)Cc2cccc(CN(Cc3cccc(F)c3)Cc3cccc(C(F)(F)F)c3)n2)c1 | 5 µM (≈ 3.04 µg/mL) | 25 µM (≈ 15.2 µg/mL) | < 12.5 µM | 6 µM (≈ 3.65 µg/mL) | 6 µM (≈ 3.65 µg/mL) | > 100 µM | 6 µM (≈ 3.65 µg/mL) | 5 µM (≈ 3.04 µg/mL) | > 100 µM | > 100 µM |  |  | 
OCCCNCCN(Cc1cccc(C(F)(F)F)c1)Cc1cccc(CN(Cc2ccccc2)Cc2cccc(C(F)(F)F)c2)n1 | 3 µM (≈ 1.93 µg/mL) | 50 µM (≈ 32.2 µg/mL) | > 100 µM | 12 µM (≈ 7.74 µg/mL) | 12 µM (≈ 7.74 µg/mL) | > 100 µM | 25 µM (≈ 16.1 µg/mL) | 3 µM (≈ 1.93 µg/mL) | > 100 µM | > 100 µM |  |  | 
Cc1cccc(CN(CCNCCCO)Cc2cccc(CN(Cc3ccccc3)Cc3cccc(C(F)(F)F)c3)n2)c1 | 5 µM (≈ 2.95 µg/mL) | 12 µM (≈ 7.09 µg/mL) | < 12.5 µM | 6 µM (≈ 3.54 µg/mL) | 6 µM (≈ 3.54 µg/mL) | > 100 µM | 6 µM (≈ 3.54 µg/mL) | 5 µM (≈ 2.95 µg/mL) | > 100 µM | 25 µM (≈ 14.8 µg/mL) |  |  | 
Cc1cccc(CN(CCNCCCO)Cc2cccc(CN(Cc3cccc([N+](=O)[O-])c3)Cc3cccc(C(F)(F)F)c3)n2)c1 | 25 µM (≈ 15.9 µg/mL) | > 100 µM | 50 µM (≈ 31.8 µg/mL) | 6 µM (≈ 3.81 µg/mL) | 6 µM (≈ 3.81 µg/mL) | > 100 µM | 6 µM (≈ 3.81 µg/mL) | 5 µM (≈ 3.18 µg/mL) | > 100 µM | > 100 µM |  |  | 
OCCCNCCN(Cc1cccc(C(F)(F)F)c1)Cc1cccc(CN(Cc2cccc(F)c2)Cc2cccc(C(F)(F)F)c2)n1 | 6 µM (≈ 3.98 µg/mL) | > 100 µM | > 100 µM | 6 µM (≈ 3.98 µg/mL) | 6 µM (≈ 3.98 µg/mL) | > 100 µM | 12 µM (≈ 7.95 µg/mL) | 6 µM (≈ 3.98 µg/mL) | > 100 µM | > 100 µM |  |  | 
O=[N+]([O-])c1cccc(CN(CCNCCCO)Cc2cccc(CN(Cc3cccc([N+](=O)[O-])c3)Cc3cccc([N+](=O)[O-])c3)n2)c1 | 10 µM (≈ 6.44 µg/mL) | > 100 µM | > 100 µM | > 100 µM | 12 µM (≈ 7.72 µg/mL) | > 100 µM | 12 µM (≈ 7.72 µg/mL) | 5 µM (≈ 3.22 µg/mL) | > 100 µM | > 100 µM |  |  | 
O=[N+]([O-])c1cccc(CN(Cc2cccc(C(F)(F)F)c2)Cc2cccc(CN(CCNCCCO)Cc3cccc(C(F)(F)F)c3)n2)c1 | 6 µM (≈ 4.14 µg/mL) | > 100 µM | > 100 µM | 6 µM (≈ 4.14 µg/mL) | 6 µM (≈ 4.14 µg/mL) | > 100 µM | 6 µM (≈ 4.14 µg/mL) | 3 µM (≈ 2.07 µg/mL) | > 100 µM | > 100 µM | 5 µM (≈ 3.45 µg/mL) | > 100 µM | 5 µM (≈ 3.45 µg/mL)
OCCCNCCN(Cc1cccc(C(F)(F)F)c1)Cc1cccc(CN(Cc2cccc(C(F)(F)F)c2)Cc2cccc(C(F)(F)F)c2)n1 | 5 µM (≈ 3.56 µg/mL) | > 100 µM | > 100 µM | > 100 µM | 12 µM (≈ 8.55 µg/mL) | > 100 µM | 6 µM (≈ 4.28 µg/mL) | 5 µM (≈ 3.56 µg/mL) | > 100 µM | > 100 µM |  |  | 
Cc1cccc(CN(CCNCCCO)Cc2cccc(CN(Cc3cccc(C)c3)Cc3cccc(C(F)(F)F)c3)n2)c1 | 25 µM (≈ 15.1 µg/mL) | 12 µM (≈ 7.26 µg/mL) | < 12.5 µM | 6 µM (≈ 3.63 µg/mL) | 6 µM (≈ 3.63 µg/mL) | > 100 µM | 6 µM (≈ 3.63 µg/mL) | 5 µM (≈ 3.02 µg/mL) | > 100 µM | > 100 µM |  |  | 
COC(=O)c1cccc(CN(CCNCCCO)Cc2cccc(CN(Cc3cccc(C(=O)OC)c3)Cc3cccc(C(=O)OC)c3)n2)c1 | 20 µM (≈ 13.7 µg/mL) |  | 50 µM (≈ 34.1 µg/mL) | > 100 µM | 12 µM (≈ 8.19 µg/mL) |  | 25 µM (≈ 17.1 µg/mL) | 10 µM (≈ 6.83 µg/mL) |  | 25 µM (≈ 17.1 µg/mL) |  |  | 
Cc1cccc(CN(Cc2cccc(C(F)(F)F)c2)Cc2cccc(CN(CCNCCCO)Cc3cccc(C(F)(F)F)c3)n2)c1 | 3 µM (≈ 1.98 µg/mL) | 100 µM (≈ 65.9 µg/mL) | > 100 µM | 6 µM (≈ 3.95 µg/mL) | 6 µM (≈ 3.95 µg/mL) | > 100 µM | 12 µM (≈ 7.9 µg/mL) | 3 µM (≈ 1.98 µg/mL) | > 100 µM | > 100 µM |  |  | 
OCCCNCCN(Cc1cccc(F)c1)Cc1cccc(CN(Cc2cccc(F)c2)Cc2cccc(F)c2)n1 | 5 µM (≈ 2.81 µg/mL) |  | 50 µM (≈ 28.1 µg/mL) | 25 µM (≈ 14.1 µg/mL) | 6 µM (≈ 3.38 µg/mL) |  | 12 µM (≈ 6.75 µg/mL) | 5 µM (≈ 2.81 µg/mL) |  | 12 µM (≈ 6.75 µg/mL) |  |  | 
Cc1cccc(CN(CCNCCCO)Cc2cccc(CN(Cc3cccc(C)c3)Cc3cccc(C)c3)n2)c1 | 5 µM (≈ 2.75 µg/mL) | > 100 µM | 12 µM (≈ 6.61 µg/mL) | 6 µM (≈ 3.3 µg/mL) | 6 µM (≈ 3.3 µg/mL) | > 100 µM | 6 µM (≈ 3.3 µg/mL) | 5 µM (≈ 2.75 µg/mL) | > 100 µM | 6 µM (≈ 3.3 µg/mL) |  |  | 
